Assay outcomes: PubChem BioAssay, Johns Hopkins Ion Channel Center
RGS4 act – RGS4 potentiation or activation | B-score at 10 µM | HEK293 M3R/inducible RGS4, carbachol calcium flux Fluo4; hits give low values | 0.92% of 310,000 active;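 active means B-score of the integrated calcium signal more than 4 SD below the library mean, with starting fluorescence not abnormally high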;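 further: negative B-score means reduced calcium response which marks RGS4 activation or potentiation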
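Assay system: Inducible-RGS4 HEK293 cells carrying M3 receptor | Schedule: Compound preincubation 20 min at room temperature before agonist | Signal: Kinetic calcium fluorescence imaging with Fluo4-AM dye, 2 µM | Read-out basis: B score from integrated fluorescence ratio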
MrgX1 PAM – allosterically activates human MrgX1 receptor signaling; 0.63% of 310,000 active; AID 588675; B-score at 10 µM; MrgX1-HEK293, Fluo-4 calcium flux, FDSS; hits give high values;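 active means plate-corrected calcium response at least 3 library SD above typical, normal starting fluorescence, not activating the receptor alone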;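 further: compound read alongside a low EC10 to EC30 dose of BAM8-22 agonist; peak minus trough fluorescence over baseline measured at the second addition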
Target sequence (Q96LB2 whole entry, looked up): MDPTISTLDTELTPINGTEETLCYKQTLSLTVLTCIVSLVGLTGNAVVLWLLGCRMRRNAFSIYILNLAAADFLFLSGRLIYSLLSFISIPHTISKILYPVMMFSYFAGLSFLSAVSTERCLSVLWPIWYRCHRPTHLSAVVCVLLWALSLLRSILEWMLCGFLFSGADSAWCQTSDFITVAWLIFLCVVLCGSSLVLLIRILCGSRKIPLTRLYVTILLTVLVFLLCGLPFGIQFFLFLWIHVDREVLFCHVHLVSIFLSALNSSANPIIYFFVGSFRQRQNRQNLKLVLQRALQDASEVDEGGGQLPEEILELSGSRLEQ
RGS4 block – inhibitors of human RGS4; P49798; HEK293 M3R/RGS4 inducible, Fluo-4 calcium flux; hits give high values; triggered by carbachol at its EC20; B-score at 10 µM; 0.45% of 310,000 active; AID 463165;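 active means B-score, a plate-corrected calcium signal, over three deviations above library mean, with baseline fluorescence within five deviations of library mean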;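 further: RGS4 expression induced by doxycycline in cells with stable M3 receptor; B-score is computed from the integrated fluorescence ratio over baseline after carbachol; higher B-score means a larger calcium signal and so more RGS4 inhibition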
Target sequence (P49798 whole entry, looked up): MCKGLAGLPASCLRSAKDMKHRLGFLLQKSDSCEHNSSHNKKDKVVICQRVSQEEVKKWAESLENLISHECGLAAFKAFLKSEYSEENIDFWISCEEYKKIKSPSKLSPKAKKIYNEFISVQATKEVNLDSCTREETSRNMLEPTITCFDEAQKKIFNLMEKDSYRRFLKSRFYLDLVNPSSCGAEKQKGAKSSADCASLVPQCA
MrgX1 ag – human MrgX1 receptor agonism, primary screen; Q96LB2; MrgX1-HEK293 cells, Fluo-4 calcium fluorescence, agonist mode; hits give high values; B-score at 10 µM; 0.44% of 310,000 active;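 active means calcium response B-score plate-corrected fluorescence ratio at least 3 library SD, with starting fluorescence B-score inside 5 SD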
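Test system: HEK293 cells stably expressing human MrgX1 receptor; amount: 15,000 cells per well; doses: compound delivered in addition one of three; times: overnight plating before 1 h dye loading; detection: Fluo-4 NW calcium-flux fluorescence, kinetic read; read-out basis: B-scored fluorescence response ratio; controls: positive and negative controls per plate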
MrgX1 antagonist – blocks BAM8-22 activation of human MrgX1 receptor; B-score at 10 µM; MRGX1-HEK293 calcium flux, Fluo-4, BAM8-22 antagonism; hits give low values; 1.3% of 310,000 active;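 active means calcium-response B-score plate-corrected more than 3 library SD below zero, starting fluorescence within 5 deviations, no agonist response on first addition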;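 further: peak minus trough fluorescence over baseline after final BAM8-22 challenge near maximal dose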
Numbers stand for hits; i = inactive; nt = no result shown. In the library only some 3.5% were active in any assay of this set; here they are far more common.

SMILES | RGS4 act | MrgX1 PAM | RGS4 block | MrgX1 ag | MrgX1 antagonist
CC1CCCCN1CCCNC(=O)c1ccc(N2CCCC2=O)cc1 (stereo not drawn) | i | i | i | i | i
CC(=O)C1C(c2ccc([N+](=O)[O-])cc2)c2c(noc2C)CC1(C)O (stereo not drawn) | -8.5 | i | i | i | i
CC(C)(C)c1ccc(OCC(=O)O/N=C(\N)c2ccncc2)cc1 | i | i | i | i | i
CCOC(=O)C(C)Sc1ccc2nnc(CCNS(=O)(=O)c3ccccc3)n2n1 (stereo not drawn) | i | i | i | i | i
COC(=O)c1sc(S(=O)(=O)N2CCC(C(N)=O)CC2)c(C(=O)OC)c1C | i | i | i | i | i
CCC(C)(C)c1ccc(OCCCC[n+]2cccc(C)c2)c(C(C)(C)CC)c1 | -8.1 | nt | i | nt | nt
O=C(NCc1cccc(Cl)c1)c1cc(=O)[nH]c2ccccc12 | i | i | i | i | i
CO/N=C/C(c1ncc(C(F)(F)F)cc1Cl)S(=O)(=O)c1ccccc1 (stereo not drawn) | i | i | i | i | -8.2
Cc1nn(C)c(C)c1/C=N/N=C1\CCC2C3CCc4cc(O)ccc4C3CCC12C (stereo not drawn) | i | i | i | i | -5.6
CCCCN(C(=O)c1cc(S(=O)(=O)N2CCCCCC2)ccc1OC)c1ccccc1 | i | i | i | i | i
CC(C)n1nc(C(=O)Nc2nnc(SCc3c(Cl)cccc3Cl)s2)c2ccccc2c1=O | i | i | i | i | -6.2
COc1cccc(C(=O)Nc2ccc(C(=O)c3ccncc3)cc2)c1 | i | 7.1 | i | i | i
CN(C)c1nc2ccc(OCCN3CCCCC3)cc2s1 | -7.3 | i | i | i | i
OC(CNC1CCCC1)COc1ccc(-c2ccccc2)cc1 (stereo not drawn) | i | i | i | i | i
O=C(/C=C/c1ccccc1Cl)c1cccnc1 | i | i | i | 28 | i
Cc1cc(C(=O)N/N=C/C=C/c2ccc(Br)cc2)n[nH]1 | i | i | i | i | -5.6
COC1=C/C(=C/c2c(N)n3c(nc2=O)sc2cc(S(C)(=O)=O)ccc23)C=CC1=O | i | 10.3 | i | i | i
CCOc1ccc(S(=O)(=O)N2CCN(C(=O)c3cc4c(s3)CCCC4)CC2)cc1 | i | i | i | i | i
CCCCCCCCNC(C)C(O)c1ccc(SC(C)C)cc1 (stereo not drawn) | -7 | i | i | i | i
CCOC(=O)c1sc(=S)n(Cc2ccccc2)c1N | i | i | i | 47 | i
O=C(O)CC(C(=O)O)c1ccc(OCCCCOc2ccc(C(CC(=O)O)C(=O)O)cc2)cc1 (stereo not drawn) | i | i | i | i | i
COCCNC(=S)N/N=C/c1ccc(OCc2ccc(C(=O)OC)cc2)c(OC)c1 | i | i | i | i | -4.9
CN(C)c1ccc(/C=C(/C#N)C(=O)NCc2ccccc2)o1 | i | i | i | i | -4.9
COC1=C(Nc2ccc(OC)cc2)C(=O)c2ccccc2C1=O | i | 7.8 | i | i | i
O=C(NC1CC2CCCC(C1)N2C(=S)NCCc1ccccc1)C1CC1 (stereo not drawn) | i | i | i | i | i
SMILES | RGS4 act | MrgX1 PAM | RGS4 block | MrgX1 ag | MrgX1 antagonist
COC(=O)C(CO)Nc1ncnc2onc(-c3ccc(F)cc3)c12 (stereo not drawn) | i | i | i | i | i
CCCNC(=O)Cc1c(C)oc2ccccc12 | i | i | i | i | i
C[C@H](N)C(=O)N1CCC(C(=O)N[C@@H](Cc2ccccc2)C(=O)Nc2ccc(F)cc2)CC1 | i | i | i | i | i
O=C(Nc1ccccc1)C1=C[C@H](c2ccccc2)C[C@H](OCc2ccc(CO)cc2)O1 | i | 7.3 | i | i | i
CCCN(CC1CC1)c1nc(C)nc(Nc2c(Cl)cc(Cl)cc2Cl)c1Cl | i | i | i | i | i
C[C@@H](C(O)c1ccccc1)N(C)C(=O)CCc1ccccc1 (stereo partly drawn) | i | i | i | i | i
CCCCCCc1cc2cc(C(=O)NCc3ccccc3)c(=N)oc2cc1O | i | 7 | i | i | i
CC1CCN(CC(C)OC(=O)c2ccc3c(c2)OCCO3)CC1 (stereo not drawn) | -7.3 | i | i | i | i
COc1ccc(C(=O)N2CCN(CCc3ccccc3)CC2)cc1[N+](=O)[O-] | i | i | i | i | i
O=C(Cc1cccs1)Nc1nnc(SCc2ccc(C(F)(F)F)cc2)s1 | i | i | i | i | -9.1
CCCCCNC(=O)C1CC=CCC1C(=O)O (stereo not drawn) | i | i | i | i | i
FC(F)(F)c1cc(C(F)(F)F)c2ccc(N3CCN(c4ccc(Cl)cc4)CC3)nc2n1 | i | i | i | i | i
COc1ccc(N2CC(O)(c3ccc(OC(F)F)cc3)[N+]3=C2CCCC3)cc1 (stereo not drawn) | -8.33 | i | i | i | i
CN1CCCN(C(=O)c2cc(-c3cccc4ccccc34)nc3ccccc23)CC1 | i | i | i | 35 | i
CCCc1cc(C(=O)N2CCN(C(c3ccccc3)c3ccccc3)CC2)no1 | -7.4 | i | i | i | i
COC(=O)C1=C(C)N(C)C(C)=C(C(=O)OC)C1c1ccc(F)c(Br)c1 | -7.2 | i | i | i | i
COc1cccc(/C=C/C(=O)c2ccc(NC3=NCCCS3)cc2)c1 | i | i | i | 45 | i
O=C(Nc1sc2c(c1C(=O)O)CCC2)c1cccs1 | i | i | i | i | i
CN(CC(=O)Nc1ccccc1Br)Cc1nc2ccccc2c(=O)[nH]1 | i | i | i | i | i
COc1ccc(/C=C2\SC(=S)N(NS(=O)(=O)c3ccc(C)cc3)C2=O)c(OC)c1 | -8.2 | i | i | i | i
CC/C(=N/NC(=O)c1ccc2c(c1)OCO2)c1ccccc1O | i | i | i | i | i
CC(C)NS(=O)(=O)c1ccc(Br)c(C(=O)OC(C)C(=O)NC2CCCCC2C)c1 (stereo not drawn) | i | i | i | i | i
CCOc1ccc(NC2=C(OC)C(=O)c3ccccc3C2=O)cc1 | i | 7.3 | i | i | i
O=[N+]([O-])c1ccc(N/N=C/c2ccccc2O)cc1 | i | i | i | i | -4.9
Cc1ccc(C(C)C)c(OCC(=O)NCC(c2cccs2)N2CCOCC2)c1 (stereo not drawn) | i | i | i | 28 | i
COc1ccc(CCNC(=O)CSc2ccccc2)cc1OC | i | i | i | i | i
O=C(c1ccco1)N1CCN(Cc2nc(-c3cccs3)no2)CC1 | i | i | i | i | i
COc1ccc(NC(=O)/C(C#N)=C\c2ccc(Br)o2)cc1 | i | i | i | i | i
CCCN1Cc2cccc(C(=O)Nc3ccc(-c4nc5ccccc5[nH]4)cc3)c2C1=O | i | i | i | i | i
COc1ccc(C[C@H]2CN3C(=NC[C@H]3Cc3ccccc3)N2CCNC(=O)c2ccc(C)c(Br)c2)cc1 | i | i | i | i | -5.1
